Measured values reported in ChEMBL document CHEMBL1151773, “Synthesis and biological evaluation of amide derivatives of (5,6-dimethoxy-2,3-dihydro-1H-inden-1-yl)acetic acid as anti-inflammatory agents with reduced gastrointestinal ulcerogenecity” (Eur J Med Chem, 2008).

What was measured:
[1] = tested on: Rattus norvegicus; test: Antiarthritic activity in Albino rat assessed as inhibition of Freund's complete adjuvant-induced paw volume at 10 mg/kg, po administered for 14 days daily once starting a day before adjuvant challenge measured on day 8; assay type: functional
In short: (§1)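 Female albino rats, 160±10 g, six per group, dosed orally once daily for 14 days starting the day before 0.1 ml Freund's complete adjuvant into the right hind paw subplantar surface. Both hind paw volumes, measured up to a mark at the lateral malleolus, taken before and daily after adjuvant.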

[2] = tested on: Mus musculus; test: Analgesic activity in Swiss albino mouse assessed as inhibition of acetic acid-induced writhing at 10 mg/kg, po administered 60 mins before acetic acid challenge after 5 to 15 mins relative to control; assay type: functional
In short: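 Female Swiss albino mice, 20±5 g, fasted overnight with free water access, dosed orally; 1 h later injected i.p. with 1% v/v acetic acid at 0.1 ml/10 g. Writhes (full hind-limb extension) counted for 15 min, starting 5 min after injection; only animals giving 20 or more writhes used. % inhibition = 100(1−Wt/Wc) vs control group mean; six animals per group.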

[3] = tested on: Rattus norvegicus; test: Antipyretic activity in Wistar rat assessed as change in LPS-induced rectal temperature at 10 mg/kg, po administered 30 mins before LPS challenge after 7 hrs; assay type: functional
In short: (§2)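 Adult female Wistar rats, 170±20 g, fasted 24 h, dosed orally at 09:00; 30 min later E. coli 0111:B4 phenol-extracted LPS in apyrogenic saline given i.p. Rectal temperature by telethermometer probe just before and 1–7 h hourly after LPS; temperature index calculated from these readings. n = 6.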

[4] = tested on: Rattus norvegicus; test: Antiinflammatory activity in Wistar rat assessed as inhibition of carrageenan-induced hind paw edema volume at 10 mg/kg, po administered 60 mins before carrageenan challenge after 1 hr relative to control; assay type: functional
In short: (§3)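 Female Wistar rats (170± 20 g), fasted overnight, n=6 per group; dosed orally, then 0.1 ml of 1% carrageenan injected subplantar into right hind paw 1 h later.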

[5] = tested on: Rattus norvegicus; test: Antipyretic activity in Wistar rat assessed as change in LPS-induced rectal temperature at 10 mg/kg, po administered 30 mins before LPS challenge after 1 hr; assay type: functional; in short: as §2
[6] = tested on: Rattus norvegicus; test: Antiarthritic activity in Freund's complete adjuvant challenged Albino rat model assessed as change in body weight at 10 mg/kg, po administered for 14 days daily once starting a day before adjuvant challenge; assay type: functional; settings: 336 h, read-out: INH
[7] = tested on: Rattus norvegicus; test: Antiinflammatory activity in Wistar rat assessed as inhibition of carrageenan-induced hind paw edema volume at 10 mg/kg, po administered 60 mins before carrageenan challenge after 6 hrs relative to control; assay type: functional
[8] = tested on: Rattus norvegicus; test: Antipyretic activity in Wistar rat assessed as change in LPS-induced rectal temperature at 10 mg/kg, po administered 30 mins before LPS challenge after 2 hrs; assay type: functional; in short: as §2
[9] = tested on: Rattus norvegicus; test: Antipyretic activity in Wistar rat assessed as change in LPS-induced rectal temperature at 10 mg/kg, po administered 30 mins before LPS challenge after 5 hrs; assay type: functional; in short: as §2
[10] = tested on: Rattus norvegicus; test: Antiinflammatory activity in Wistar rat assessed as inhibition of carrageenan-induced hind paw edema volume at 10 mg/kg, po administered 60 mins before carrageenan challenge after 3 hrs relative to control; assay type: functional; in short: as §3
[11] = tested on: Rattus norvegicus; test: Antiarthritic activity in Albino rat assessed as inhibition of Freund's complete adjuvant-induced paw volume at 10 mg/kg, po administered for 14 days daily once starting a day before adjuvant challenge measured on day 13; assay type: functional; in short: as §1
[12] = tested on: Rattus norvegicus; test: Antiarthritic activity in Albino rat assessed as inhibition of Freund's complete adjuvant-induced paw volume at 10 mg/kg, po administered for 14 days daily once starting a day before adjuvant challenge measured on day 3; assay type: functional; in short: as §1
[13] = species on record: Rattus norvegicus; test: animal or person; settings: Wistar, po, read-out: INH
[14] = tested on: Rattus norvegicus; test: Antipyretic activity in Wistar rat assessed as change in LPS-induced rectal temperature at 10 mg/kg, po administered 30 mins before LPS challenge after 4 hrs; assay type: functional; in short: as §2
[15] = tested on: Rattus norvegicus; test: Gastrointestinal toxicity in Wistar rat assessed as ulcer index at 1 mg/kg, po after 14 days; assay type: organism-based; parameters: route oral; settings: in vivo, 336 h
In short: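 Gastric mucosa examined for ulceration at post-mortem of female albino rats sacrificed at the end of the 14-day once-daily oral dosing in the Freund's adjuvant arthritis study; ulcer index scored per animal. Mean ± SEM, n = 6.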

[16] = tested on: Rattus norvegicus; test: Antipyretic activity in Wistar rat assessed as change in LPS-induced rectal temperature at 10 mg/kg, po administered 30 mins before LPS challenge after 6 hrs; assay type: functional; in short: as §2
[17] = tested on: Rattus norvegicus; test: Antiinflammatory activity in Wistar rat assessed as inhibition of carrageenan-induced hind paw edema volume at 10 mg/kg, po administered 60 mins before carrageenan challenge after 24 hrs relative to control; assay type: functional
[18] = tested on: Rattus norvegicus; test: Antiinflammatory activity in Wistar rat assessed as inhibition of carrageenan-induced hind paw edema volume at 10 mg/kg, po administered 60 mins before carrageenan challenge after 4 hrs relative to control; assay type: functional; in short: as §3
[19] = tested on: Rattus norvegicus; test: Antipyretic activity in Wistar rat assessed as change in LPS-induced rectal temperature at 10 mg/kg, po administered 30 mins before LPS challenge after 3 hrs; assay type: functional; in short: as §2
[20] = tested on: Rattus norvegicus; test: Gastrointestinal toxicity in Wistar rat assessed as ulcer index at 30 mg/kg, po after 6 hrs; assay type: organism-based; parameters: dose 30 mg/kg, route oral; settings: in vivo
In short: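 Female Wistar rats, 175±25 g, fasted 24 h, dosed orally once; sacrificed 6 h later by cervical dislocation. Stomach opened along greater curvature, saline-washed, mucosa inspected with a hand lens. Lesions graded I (edema/hyperemia/petechiae), II (hemorrhagic lesions with small erosions), III (deep ulcers); UI = nI + 2nII + 3nIII. Mean ± SEM, n = 6.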

What does the source list for `COc1ccc2c(c1)c(CC(=O)O)c(C)n2C(=O)c1ccc(Cl)cc1` [INDOMETHACIN]?
inhibition in vivo at 10 mg/kg [1]: 43.9%; inhibition in vivo at 10 mg/kg [2]: 51.5%; Activity [3]: 0.55 °C; inhibition in vivo at 10 mg/kg [4]: 50%; Activity [5]: -0.39 °C; inhibition in vivo at 10 mg/kg [6]: 5.68 g; inhibition in vivo at 10 mg/kg [7]: 48.1%; Activity [8]: -1.03 °C; Activity [9]: 0.3 °C; inhibition in vivo at 10 mg/kg [10]: 65.2%; inhibition in vivo at 10 mg/kg [11]: 46.5%; inhibition in vivo at 10 mg/kg [12]: 37.5%; inhibition in vivo at 10 mg/kg [13]: 58%; Activity [14]: 0.22 °C; UI [15]: 72; Activity [16]: 0.35 °C; inhibition in vivo at 10 mg/kg [17]: 13.3%; inhibition in vivo at 10 mg/kg [18]: 57.8%; Activity [19]: -0.11 °C; UI [20]: 31.37
